From paper PMC6779328 (Bioorganic & medicinal chemistry, 2019)
≈ marks a conversion by molar mass, not a printed value.

Legend:
[1] = test system: MRSA ATCC BAA-44; assay: Minimum re-sensitizing concentration; format: cell-based, Staphylococcus aureus; conditions: MRSA BAA-44, cefazolin
Summary of the method: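 MRSA ATCC BAA-44. The test compound was combined with cefazolin, and the minimum resensitizing concentration (MRC) was reported in μg/mL. MIC alone was determined by standard CLSI broth microdilution. MIC and MRC values were confirmed in triplicate. RMA activity was expressed as the ratio MIC/MRC.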

[2] = test system: MRSA ATCC BAA-44; assay: MIC by broth microdilution, MRSA BAA-44; format: cell-based, Staphylococcus aureus; conditions: MRSA BAA-44, compound alone
[3] = test system: MRSA-252; assay: MIC, MRSA-252; format: cell-based, Staphylococcus aureus
[4] = test system: B.subtilis NR-607; assay: MIC, B.subtilis NR-607; format: cell-based
[5] = test system: HeLa cells; assay: HeLa growth inhibition; format: cell-based, human
[6] = test system: E.faecium HM-460; assay: MIC, E.faecium HM-460; format: cell-based
[7] = test system: MSSA; assay: MIC, MSSA; format: cell-based, S. aureus
[8] = test system: E.faecium 28977; assay: MIC, E.faecium 28977; format: cell-based
[9] = Staphylococcus aureus, ATCCBAA44|BAA44|MRSA

Compound	RMA activity (in words) [1]	other results
Clc1ccc2sc(N3CCc4c([nH]c5ccc(Cl)cc45)C3)nc2c1 [4v, 6-Chloro-2-(5-chloro-1,3-benzothiazol-2-yl)-2,3,4,9-tetrahydro-1H-pyrido[3,4-b]indole]	no RMA activity	–
Cc1nnc(SCC2=C(C(=O)O)N3C(=O)[C@@H](NC(=O)Cn4cnnn4)[C@H]3SC2)s1 [Cefazolin, reference compound]	–	MIC [2, 9]: 256 µg/mL (≈ 563 µM)
Clc1ccc2[nH]c3c(c2c1)CCN(c1nc2c(Cl)cccc2s1)C3 [4w, 6-Chloro-2-(4-chloro-1,3-benzothiazol-2-yl)-2,3,4,9-tetrahydro-1H-pyrido[3,4-b]indole]	maintained similar RMA activity	–
Nc1cc(Cl)c2nc(N3CCc4c([nH]c5ccc(Cl)cc45)C3)sc2c1 [4ad, 4-Chloro-2-(6-chloro-1,3,4,9-tetrahydro-2H-pyrido[3,4-b]indol-2-yl)-1,3-benzothiazol-6-amine]	good RMA activities	–
CO/N=C(\C(=O)N[C@@H]1C(=O)N2C(C(=O)O)=C(COC(N)=O)CS[C@H]12)c1ccco1 [Cefuroxime, reference compound]	–	MIC [2]: 256 µg/mL (≈ 603 µM); MIC [2, 9]: 128 µg/mL (≈ 302 µM)
COC(=O)C1Cc2c([nH]c3ccc(Cl)cc23)CN1c1nc2ccc(Cl)cc2s1 (stereo not shown) [4m, Methyl 6-chloro-2-(6-chloro-1,3-benzothiazol-2-yl)-2,3,4,9-tetrahydro-1H-pyrido[3,4-b]indole-3-carboxylate]	abolished	MIC [2]: >64 µg/mL
1-((6-chloro-2-(6-chlorobenzo[d]thiazol-2-yl)-2,3,4,9-tetrahydro-1H-pyrido[3,4-b]indol-4-yl)methyl)guanidine hydrochloride [12g]	–	MIC [3]: 2 µg/mL; MIC [4]: 2 µg/mL; GI50 ([5]; 24 h): 14.1 µg/mL; MIC [6]: 4 µg/mL; MIC [7]: 0.5 µg/mL; MIC [2]: 2 µg/mL; MIC [8]: 2 µg/mL
FC(F)(F)c1cccc2sc(N3CCc4c([nH]c5ccc(Cl)cc45)C3)nc12 [4af, 6-Chloro-2-[4-(trifluoromethyl)-1,3-benzothiazol-2-yl]-2,3,4,9-tetrahydro-1H-pyrido[3,4-b]indole]	good RMA activities	GI50 worse than R^9-Cl analog 4w [5]: 3 fold
Clc1ccc2[nH]c3c(c2c1)CCN(c1nc2ccc(Br)cc2s1)C3 [4p, 2-(6-Bromo-1,3-benzothiazol-2-yl)-6-chloro-2,3,4,9-tetrahydro-1H-pyrido[3,4-b]indole]	retained the RMA activity	–
Cc1ccc2nc(N3CCc4c([nH]c5ccc(Cl)cc45)C3)sc2c1 [4c, 6-Chloro-2-(6-methyl-1,3-benzothiazol-2-yl)-2,3,4,9-tetrahydro-1H-pyrido[3,4-b]indole]	no RMA activity	–
Clc1cc(Cl)c2nc(N3CCc4c([nH]c5ccc(Cl)cc45)C3)sc2c1 [4x, 6-Chloro-2-(4,6-dichloro-1,3-benzothiazol-2-yl)-2,3,4,9-tetrahydro-1H-pyrido[3,4-b]indole]	–	antibacterial activity, MIC (in words) [2]: excellent MICs
CCn1c2c(c3cc(Cl)ccc31)CCN(c1nc3ccc(Cl)cc3s1)C2 [4o, 6-Chloro-2-(6-chloro-1,3-benzothiazol-2-yl)-9-ethyl-2,3,4,9-tetrahydro-1H-pyrido[3,4-b]indole]	abolished	–
Clc1ccc2[nH]c3c(c2c1)CCN(c1nc2cccc(Cl)c2s1)C3 [4u, 6-Chloro-2-(7-chloro-1,3-benzothiazol-2-yl)-2,3,4,9-tetrahydro-1H-pyrido[3,4-b]indole]	reduced RMA activity	–
6-Chloro-N-[3-(trifluoromethyl)phenyl]-1,3,4,9-tetrahydro-2H-pyrido[3,4-b]indole-2-carbothioamide [5c]	–	MIC [2]: 2 µg/mL
CN(C)C(=O)C1CN(c2nc3ccc(Cl)cc3s2)Cc2[nH]c3ccc(Cl)cc3c21 (stereo not shown) [compound 9, 6-Chloro-2-(6-chlorobenzo[d]thiazol-2-yl)-N,N-dimethyl-2,3,4,9-tetrahydro-1H-pyrido[3,4-b]indole-4-carboxamide]	significantly decreased or abolished	–
O=C(O)C1CN(c2nc3ccc(Cl)cc3s2)Cc2[nH]c3ccc(Cl)cc3c21 (stereo not shown) [compound 8, 6-Chloro-2-(6-chlorobenzo[d]thiazol-2-yl)-2,3,4,9-tetrahydro-1H-pyrido[3,4-b]indole-4-carboxylic acid]	significantly decreased or abolished	–
CNc1cc(C(F)(F)F)c2nc(N3CCc4c([nH]c5ccc(Cl)cc45)C3)sc2c1 [4ai, 2-(6-Chloro-1,3,4,9-tetrahydro-2H-pyrido[3,4-b]indol-2-yl)-N-methyl-4-(trifluoromethyl)-1,3-benzothiazol-6-amine]	good RMA activities	–
Clc1ccc2[nH]c3c(c2c1)CCN(c1nc2ncccc2s1)C3 [4d, 6-Chloro-2-([1,3]thiazolo[4,5-b]pyridin-2-yl)-2,3,4,9-tetrahydro-1H-pyrido[3,4-b]indole]	abolished	–
FC(F)(F)c1cnc2nc(N3CCc4c([nH]c5ccc(Cl)cc45)C3)sc2c1 [4e, 6-Chloro-2-[6-(trifluoromethyl)[1,3]thiazolo[4,5-b]pyridin-2-yl]-2,3,4,9-tetrahydro-1H-pyrido[3,4-b]indole]	abolished	–
Clc1ccc2[nH]c3c(c2c1)CCN(c1nc2c(Cl)c(Cl)c(Cl)cc2s1)C3 [4y, 6-Chloro-2-(4,5,6-trichloro-1,3-benzothiazol-2-yl)-2,3,4,9-tetrahydro-1H-pyrido[3,4-b]indole]	–	antibacterial activity, MIC (in words) [2]: excellent MICs
Clc1ccc2[nH]c3c(c2c1)CCN(c1nc2ccccc2s1)C3 [4b, 2-(1,3-Benzothiazol-2-yl)-6-chloro-2,3,4,9-tetrahydro-1H-pyrido[3,4-b]indole]	no RMA activity	–
CCOC(=O)C1c2[nH]c3ccc(Cl)cc3c2CCN1c1nc2ccc(Cl)cc2s1 (stereo not shown) [4l, Ethyl 6-chloro-2-(6-chloro-1,3-benzothiazol-2-yl)-2,3,4,9-tetrahydro-1H-pyrido[3,4-b]indole-1-carboxylate]	abolished	–
Cl.NCC(=O)Nc1cc(Cl)c2nc(N3CCc4c([nH]c5ccc(Cl)cc45)C3)sc2c1 [4ae, 2-amino-N-(4-chloro-2-(6-chloro-1,3,4,9-tetrahydro-2H-pyrido[3,4-b]indol-2-yl)benzo[d]thiazol-6-yl)acetamide hydrochloride]	–	antibacterial activity, MIC (in words) [2]: excellent MICs
FC(F)(F)Oc1ccc2nc(N3CCc4c([nH]c5ccc(Cl)cc45)C3)sc2c1 [4t, 6-Chloro-2-[6-(trifluoromethoxy)-1,3-benzothiazol-2-yl]-2,3,4,9-tetrahydro-1H-pyrido[3,4-b]indole]	lost the RMA activity completely	–
Cl.NCCNc1cc(C(F)(F)F)c2nc(N3CCc4c([nH]c5ccc(Cl)cc45)C3)sc2c1 [4aj, N1-(2-(6-chloro-1,3,4,9-tetrahydro-2H-pyrido[3,4-b]indol-2-yl)-4-(trifluoromethyl)benzo[d]thiazol-6-yl)ethane-1,2-diamine hydrochloride]	–	antibacterial activity, MIC (in words) [2]: excellent MICs
